Results from ChEMBL document CHEMBL4325899, “Synthesis and photocytotoxic activity of [1,2,3]triazolo[4,5-h][1,6]naphthyridines and [1,3]oxazolo[5,4-h][1,6]naphthyridines” (Eur J Med Chem, 2019).
Activity calls are given as the source filed them. The rule behind the calls is not given here.

Columns and labels:
MCF7 [1] = assay: Induction of ROS generation in human MCF7 cells at 0.5 to 2 uM preincubated for 30 mins followed by irradiation at 1.5 J/cm2 for 2 hrs in presence of NAC by H2DCFDA probe-based fluorescence assay; type: functional, cell-based
Procedure, shortened: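 This is the DCF assay in MCF7 cells run as for irradiated samples (30 min compound, 10 µM H2DCFDA, 1.5 J/cm²). Before treatment, cells were pre-incubated with N-acetylcysteine at […]. Fluorescence was read 2 h after light exposure, relative to irradiated untreated controls, with three independent experiments.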

A-375 = assay: Phototoxicity against human A375 cells preincubated for 5 mins followed by compound washout and subsequent UV irradiation at 1.5 J/cm2 for 5 mins measured after 72 hrs by MTT assay; type: functional, cell-based; conditions: A-375, light or radiation study
Procedure, shortened: (§1)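 Compounds were diluted in DMSO (0.5% final), applied in triplicate for 5 min, then washed out with PBS. After medium removal, cells were irradiated on ice for 5 min at 365 nm (1.5 J/cm²) and then kept 72 h at 37 °C. Viability was read by MTT at 540 nm and expressed relative to 0.5% DMSO controls given the same treatment. EC50 is the concentration killing 50%, as the mean ± SD of at least three experiments.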

HT-29 [2] = assay: Phototoxicity against human HT-29 cells preincubated for 5 mins followed by compound washout and subsequent UV irradiation at 1.5 J/cm2 for 5 mins measured after 72 hrs by MTT assay; type: functional, cell-based; conditions: HT-29, light or radiation study; procedure, shortened: as §1
MCF7 [3] = assay: Phototoxicity against human MCF7 cells preincubated for 5 mins followed by compound washout and subsequent UV irradiation at 1.5 J/cm2 for 5 mins measured after 72 hrs by MTT assay; type: functional, cell-based; conditions: MCF7, light or radiation study; procedure, shortened: as §1
[4] = Dark toxicity against human MCF7 cells preincubated for 5 mins followed by compound washout and measured after 72 hrs by MTT assay; type: cell-based
Procedure, shortened: (§2)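 Cells were plated and allowed to attach overnight. Compounds were diluted in DMSO (0.5% final), with each concentration in triplicate, and applied for 5 min. Cells were then washed in PBS and given fresh medium. Without irradiation, cells were held 72 h at up to 50 μM. MTT (5 mg/mL stock) was added for 4 h, crystals were dissolved in SDS/HCl overnight, and absorbance was read at 540 nm. CC50 is the concentration killing 50% of cells, taken as the mean of at least three experiments.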

[5] = Dark toxicity against human MCF10A cells preincubated for 5 mins followed by compound washout and measured after 72 hrs by MTT assay; type: cell-based, MCF-10A; procedure, shortened: as §2
HT-29 [6] = assay: Phototoxicity index, ratio of CC50 for human HT-29 cells to EC50 for human HT-29 cells under UV irradiation at 1.5 J/cm2
MCF7 [7] = assay: Phototoxicity index, ratio of CC50 for human MCF7 cells to EC50 for human MCF7 cells under UV irradiation at 1.5 J/cm2
[8] = Selectivity index, ratio of EC50 for human MCF10A cells under UV irradiation at 1.5 J/cm2 to EC50 for human A375 cells under UV irradiation at 1.5 J/cm2; type: toxicity; conditions: MCF10A cells versus A375 cells, read-out: Ratio EC50
Procedure, shortened: (§3)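 SI is the EC50 under irradiation in non-tumor MCF10A cells divided by the EC50 under irradiation in the tumor line. Both were MTT read-outs 72 h after 1.5 J/cm² at 365 nm.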

[9] = Selectivity index, ratio of EC50 for human MCF10A cells under UV irradiation at 1.5 J/cm2 to EC50 for human HT-29 cells under UV irradiation at 1.5 J/cm2; type: toxicity; conditions: MCF10A cells versus HT-29 cells, read-out: Ratio EC50; procedure, shortened: as §3
[10] = Selectivity index, ratio of EC50 for human MCF10A cells under UV irradiation at 1.5 J/cm2 to EC50 for human MCF7 cells under UV irradiation at 1.5 J/cm2; type: toxicity; conditions: MCF10A cells versus MCF7 cells, read-out: Ratio EC50; procedure, shortened: as §3
MCF7 [11] = assay: Cell cycle arrest in human MCF7 cells assessed as accumulation at subG1 phase at EC25 after 24 hrs under UV-irradiation by propidium iodide staining-based flow cytometric analysis (reference value: 4.8%); type: functional
MCF7 [12] = assay: Cell cycle arrest in human MCF7 cells assessed as accumulation at S phase at EC25 after 24 hrs under UV-irradiation by propidium iodide staining-based flow cytometric analysis (reference value: 24.7%); type: functional
MCF7 [13] = assay: Cell cycle arrest in human MCF7 cells assessed as accumulation of cells at G2/M phase at EC25 after 24 hrs under UV-irradiation by propidium iodide staining-based flow cytometric analysis (reference value: 26.3%); type: functional
MCF7 [14] = assay: Induction of apoptosis in human MCF7 cells assessed as apoptotic cells at EC25 to EC75 after 4 hrs in presence of photoirradiation by Annexin V-FITC/propidium iodide staining-based flow cytometric analysis relative to control; type: functional
MCF7 [15] = assay: Induction of apoptosis in human MCF7 cells assessed as necrotic cells at EC25 to EC75 after 4 hrs in presence of photoirradiation by Annexin V-FITC/propidium iodide staining-based flow cytometric analysis relative to control; type: functional
MCF7 [16] = assay: Induction of mitochondrial dysfunction in human MCF7 cells assessed as organelles fusion at 2 uM after 120 mins in presence of UV irradiation by Mitotracker Orange CMTM-ROS staining-based confocal microscopic analysis; type: functional, cell-based
Procedure, shortened: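 MCF7 cells (4x10⁵) were plated on glass slides for 24 h. They were then loaded with MitoTracker Orange CMTM-ROS (150 nM) for 45 min in phenol-red-free, serum-free medium, before 2 µM compound and UV photoactivation. Cells were fixed in 2% PFA 20 min or 2 h after UV and imaged confocally (ex 543 nm, em 560–620 nm). PMA (400 nM) served as ROS-inducer control.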

MCF7 [17] = assay: Induction of lysosomal activation in human MCF7 cells assessed as late apoptotis at 2 uM after 2 hrs in presence of UV irradiation by Lysotracker Green DND 26 staining-based confocal microscopic analysis; type: functional, cell-based
Procedure, shortened: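 MCF7 cells (4x10⁵) on glass slides were loaded with LysoTracker Green DND-26 (175 nM) for 45 min in phenol-red-free, serum-free medium, before 2 µM compound with or without UV activation. Cells were fixed in 2% PFA 20 min or 2 h after UV and imaged confocally (ex 488 nm, em 500–530 nm). Controls were untreated cells with and without irradiation, and cells given PMA (400 nM).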

MCF7 [18] = assay: Cell cycle arrest in human MCF7 cells assessed as accumulation of cells at G0/G1 phase at EC50 after 24 hrs under UV-irradiation by propidium iodide staining-based flow cytometric analysis (reference value: 44.2%); type: functional
MCF7 [19] = assay: Cell cycle arrest in human MCF7 cells assessed as accumulation of cells at S phase at EC50 after 24 hrs under UV-irradiation by propidium iodide staining-based flow cytometric analysis (reference value: 24.7%); type: functional
[20] = Drug localization in cytoplasm of human MCF7 cells assessed as punctate formation at 2 uM measured within 10 mins by confocal microscopic analysis; type: ADME, subcellular; conditions: mcf7, 10 min

With `COc1ccc(-c2nc3c(nc(C)c4ccc(-c5ccccc5)nc43)o2)cc1` the Activity (MCF7 [1]) was “inactive”, the EC50 (A-375) was 11 nM and the EC50 (HT-29 [2]) was 12 nM. For the same compound, the EC50 (MCF7 [3]) was 10 nM, the CC50 at 72 h [4] was greater than 50000 nM and the CC50 at 72 h [5] was greater than 50000 nM. The “Ratio CC50/EC50” value (HT-29 [6]) was greater than 4167, the “Ratio CC50/EC50” value (MCF7 [7]) was greater than 5000 and the selectivity ratio [8] was 79. It also gave a selectivity ratio [9] of 72, a selectivity ratio [10] of 86 and an Activity (MCF7 [11]) of 4.3%. For the same compound, the Activity (MCF7 [12]) was 24.8%, the Activity (MCF7 [13]) was 26.8% and the Activity (MCF7 [14]) was 34 - 50%. The Activity (MCF7 [15]) was 10%, the Activity (MCF7 [16]) was “Active” and the Activity (MCF7 [17]) was “Active”. For the same compound, the Activity (MCF7 [18]) was 43.1%, the Activity (MCF7 [19]) was 25.6% and the Drug uptake [20] was “Active”.
